Data from ChEMBL document CHEMBL1131297, “N-(2-Benzoylphenyl)-L-tyrosine PPARgamma agonists. 3. Structure-activity relationship and optimization of the N-aryl substituent” (J Med Chem, 1998).
Converted amounts (≈) assume the structure as drawn.

Columns and labels:
[1] = target: T1, Peroxisome proliferator-activated receptor gamma (Homo sapiens, UniProt P37231); experiment: in vitro agonist activity against peroxisome proliferator activated receptor-gamma (PPAR-gamma), using alkaline phosphatase activity transactivator assay; format: functional
T1 sequence (P37231 whole entry): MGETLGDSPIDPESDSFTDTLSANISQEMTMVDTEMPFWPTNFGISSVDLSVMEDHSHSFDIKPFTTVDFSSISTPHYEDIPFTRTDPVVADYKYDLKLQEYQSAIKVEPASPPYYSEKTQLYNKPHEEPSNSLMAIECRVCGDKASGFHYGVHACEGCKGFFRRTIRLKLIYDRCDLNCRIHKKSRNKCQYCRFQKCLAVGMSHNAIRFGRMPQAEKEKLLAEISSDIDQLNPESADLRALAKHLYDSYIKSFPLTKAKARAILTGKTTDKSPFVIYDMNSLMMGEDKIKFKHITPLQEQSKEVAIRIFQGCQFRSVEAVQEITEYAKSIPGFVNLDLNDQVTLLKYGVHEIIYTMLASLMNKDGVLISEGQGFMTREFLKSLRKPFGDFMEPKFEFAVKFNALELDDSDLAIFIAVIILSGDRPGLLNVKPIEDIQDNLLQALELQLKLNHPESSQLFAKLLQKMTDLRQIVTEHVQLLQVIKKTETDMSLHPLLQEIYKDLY

[2] = target: T1, Peroxisome proliferator-activated receptor gamma; experiment: Binding affinity against peroxisome proliferator activated receptor gamma (PPAR-gamma)
[3] = target: T1, Peroxisome proliferator-activated receptor gamma; experiment: The compound was tested in vitro for inhibiting the 50% binding of Peroxisome proliferator activated receptor gamma
Summary of the method: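 Radioligand competition binding to the human PPARγ ligand-binding domain. IC50 is the concentration inhibiting 50% of specific radioligand binding. Apparent Ki = IC50/(1 + [L]/Kd), where [L] is the radioligand concentration and Kd its dissociation constant. Reported as pKi (−log Ki).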

[4] = target: T1, Peroxisome proliferator-activated receptor gamma; experiment: The compound was tested functionally in vitro for inducing 50% of the maximum alkaline phosphatase activity (Transactivation) against Peroxisome proliferator activated receptor gamma; format: functional
[5] = Solubility in phosphate buffer at pH 7.4.; format: physicochemical
Summary of the method: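 Solubility in 0.06 M phosphate buffer, pH 7.4, in temperature-controlled shaking water baths. Samples were drawn, passed through a 0.22-µm filter, diluted in water/acetonitrile (60:40), and quantified by HPLC on a phenyl reverse-phase column. Reported in mg/mL.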

[6] = Solubility in simulated gastric fluid.; format: physicochemical; conditions: read-out: S
Summary of the method: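 Solubility in simulated gastric fluid, pH 1.2, in temperature-controlled shaking water baths. Samples were drawn, passed through a 0.22-µm filter, diluted in water/acetonitrile (60:40), and quantified by HPLC on a phenyl reverse-phase column.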

CSc1nc(NC(Cc2ccc(OCCN(C)c3nc4ccccc4o3)cc2)C(=O)O)c(C(=O)c2ccccc2)s1 (stereo not given)
EC50 [1]: 4070 nM
Ki [2]: 42.7 nM

Cc1ccc(NC(Cc2ccc(OCCN(C)c3nc4ccccc4o3)cc2)C(=O)O)c(C(=O)c2ccccc2)c1 (stereo not given)
EC50 [1]: 229 nM
Ki [2]: 13.5 nM

CN(CCOc1ccc(CC(Nc2ccccc2C(=O)c2cccc(OCc3ccccc3)c2)C(=O)O)cc1)c1nc2ccccc2o1 (stereo not given)
Ki [3]: 53.7 nM
EC50 [4]: 741 nM

Cc1oc(-c2ccccc2)nc1CCOc1ccc(C[C@@H](Nc2ccccc2C(=O)C2CCCCC2)C(=O)O)cc1
solubility [5]: 52 µg/mL (≈ 94.1 µM)
solubility [6]: 2 µg/mL (≈ 3.62 µM)
EC50 [1]: 15.1 nM
Ki [2]: 191 nM

CN(CCOc1ccc(CC(Nc2ccc(Cl)cc2C(=O)c2ccccc2)C(=O)O)cc1)c1nc2ccccc2o1 (stereo not given)
EC50 [1]: 89.1 nM
Ki [2]: 8.71 nM

CN(CCOc1ccc(CC(Nc2ccccc2C(=O)c2ccc(C(F)(F)F)cc2)C(=O)O)cc1)c1nc2ccccc2o1 (stereo not given)
EC50 [1]: 24 nM
Ki [2]: 5.13 nM

Cc1oc(-c2ccccc2)nc1CCOc1ccc(CC(Nc2ccccc2C(=O)c2ccc(C(=O)O)cc2)C(=O)O)cc1 (stereo not given)
EC50 [1]: 7590 nM
Ki [2]: 646 nM

CCOC(=O)c1ccccc1NC(Cc1ccc(OCCc2nc(-c3ccccc3)oc2C)cc1)C(=O)O (stereo not given)
EC50 [1]: 0.912 nM
Ki [2]: 3.02 nM

Cc1ccc(C(=O)c2ccccc2NC(Cc2ccc(OCCN(C)c3nc4ccccc4o3)cc2)C(=O)O)cc1 (stereo not given)
EC50 [1]: 8.51 nM
Ki [2]: 2.82 nM

CN(CCOc1ccc(CC(Nc2ccccc2C(=O)C2CCCC2)C(=O)O)cc1)c1nc2ccccc2o1 (stereo not given)
EC50 [1]: 18.2 nM
Ki [2]: 6.46 nM

Cc1ccccc1C(=O)c1ccccc1NC(Cc1ccc(OCCN(C)c2nc3ccccc3o2)cc1)C(=O)O (stereo not given)
EC50 [1]: 9.33 nM

CN(CCOc1ccc(CC(Nc2ccccc2C(=O)c2cccc(C(F)(F)F)c2)C(=O)O)cc1)c1nc2ccccc2o1 (stereo not given)
EC50 [1]: 11.7 nM
Ki [2]: 2.63 nM

CN(CCOc1ccc(C[C@H](Nc2ccccc2C(=O)C2CCCCC2)C(=O)O)cc1)c1nc2ccccc2o1
EC50 [1]: 2.88 nM
Ki [2]: 4.07 nM

Cc1oc(-c2ccccc2)nc1CCOc1ccc(CC(Nc2ccccc2C(=O)c2cccc(CO)c2)C(=O)O)cc1 (stereo not given)
solubility [5]: 1340 µg/mL (≈ 2320 µM)
EC50 [1]: 24.5 nM
Ki [2]: 3.39 nM

Cc1oc(-c2ccccc2)nc1CCOc1ccc(C[C@H](Nc2ccccc2C(=O)C2CCCCC2)C(=O)O)cc1
EC50 [1]: 0.282 nM

CCCOC(=O)c1ccccc1NC(Cc1ccc(OCCc2nc(-c3ccccc3)oc2C)cc1)C(=O)O (stereo not given)
EC50 [1]: 0.302 nM
Ki [2]: 2.4 nM

CN(CCOc1ccc(CC(Nc2cscc2C(=O)c2ccccc2)C(=O)O)cc1)c1nc2ccccc2o1 (stereo not given)
EC50 [1]: 8.32 nM
Ki [2]: 2.57 nM

CN(CCOc1ccc(CC(Nc2ccccc2C(=O)c2ccsc2)C(=O)O)cc1)c1nc2ccccc2o1 (stereo not given)
EC50 [1]: 63.1 nM
Ki [2]: 2.34 nM

Cc1oc(-c2ccccc2)nc1CCOc1ccc(CC(Nc2ccccc2C(=O)c2cccc(CN(C)C)c2)C(=O)O)cc1 (stereo not given)
solubility [5]: 9 µg/mL (≈ 14.9 µM)
solubility [6]: 9 µg/mL (≈ 14.9 µM)
EC50 [1]: 417 nM

CNC(=O)c1ccccc1NC(Cc1ccc(OCCc2nc(-c3ccccc3)oc2C)cc1)C(=O)O (stereo not given)
EC50 [1]: 32.4 nM
Ki [2]: 15.5 nM

Cc1oc(-c2ccccc2)nc1CCOc1ccc(CC(Nc2ccccc2C(=O)c2ccncc2)C(=O)O)cc1 (stereo not given)
solubility [5]: 1150 µg/mL (≈ 2100 µM)
solubility [6]: 87 µg/mL (≈ 159 µM)
EC50 [1]: 0.912 nM

Cc1oc(-c2ccccc2)nc1CCOc1ccc(CC(Nc2ccccc2C(=O)c2cccc(C(=O)O)c2)C(=O)O)cc1 (stereo not given)
EC50 [1]: 209 nM
Ki [2]: 813 nM

Cc1oc(-c2ccccc2)nc1CCOc1ccc(CC(Nc2ccccc2C(=O)O)C(=O)O)cc1 (stereo not given)
EC50 [1]: 4900 nM
Ki [2]: > 3160 nM

CN(CCOc1ccc(CC(Nc2ccsc2C(=O)c2ccccc2)C(=O)O)cc1)c1nc2ccccc2o1 (stereo not given)
EC50 [1]: 12 nM
Ki [2]: 9.77 nM

Cc1oc(-c2ccccc2)nc1CCOc1ccc(CC(Nc2ccccc2C(=O)c2ccc(CN(C)C)cc2)C(=O)O)cc1 (stereo not given)
EC50 [1]: 407 nM
Ki [2]: 15.5 nM

COc1cccc(C(=O)c2ccccc2NC(Cc2ccc(OCCN(C)c3nc4ccccc4o3)cc2)C(=O)O)c1 (stereo not given)
EC50 [1]: 117 nM
Ki [2]: 2.29 nM

CN(CCOc1ccc(CC(Nc2ccccc2C(=O)c2cccc3ccccc23)C(=O)O)cc1)c1nc2ccccc2o1 (stereo not given)
Ki [3]: 3.24 nM
EC50 [4]: 85.1 nM

CN(CCOc1ccc(CC(Nc2ccccc2C(=O)c2ccccc2)C(=O)O)cc1)c1nc2ccccc2o1 (stereo not given)
Ki [2]: 1.48 nM

Cc1oc(-c2ccccc2)nc1CCOc1ccc(CC(Nc2ccccc2C(=O)c2cccc(N)c2)C(=O)O)cc1 (stereo not given)
solubility [5]: 525 µg/mL (≈ 935 µM)
solubility [6]: 3 µg/mL (≈ 5.34 µM)
EC50 [1]: 8.91 nM
Ki [2]: 3.24 nM

CN(CCOc1ccc(CC(Nc2ccccc2C(=O)c2ccc(OCc3ccccc3)cc2)C(=O)O)cc1)c1nc2ccccc2o1 (stereo not given)
EC50 [1]: 759 nM
Ki [2]: 66.1 nM

CN(CCOc1ccc(CC(Nc2ccccc2C(=O)c2ccc(-c3ccccc3)cc2)C(=O)O)cc1)c1nc2ccccc2o1 (stereo not given)
Ki [3]: 49 nM
EC50 [4]: 24 nM

COc1ccc(C(=O)c2ccccc2NC(Cc2ccc(OCCN(C)c3nc4ccccc4o3)cc2)C(=O)O)cc1 (stereo not given)
EC50 [1]: 32.4 nM
Ki [2]: 5.62 nM

Cc1oc(-c2ccccc2)nc1CCOc1ccc(CC(Nc2ccccc2C(=O)c2cccnc2)C(=O)O)cc1 (stereo not given)
solubility [5]: 55 µg/mL (≈ 100 µM)
solubility [6]: 18 µg/mL (≈ 32.9 µM)
EC50 [1]: 1.48 nM
Ki [2]: 0.933 nM

CN(CCOc1ccc(CC(Nc2ccncc2C(=O)c2ccccc2)C(=O)O)cc1)c1nc2ccccc2o1 (stereo not given)
EC50 [1]: 9330 nM
Ki [2]: 155 nM

CN(CCOc1ccc(CC(Nc2sccc2C(=O)c2ccccc2)C(=O)O)cc1)c1nc2ccccc2o1 (stereo not given)
EC50 [1]: 38 nM
Ki [2]: 23.4 nM

COc1ccccc1C(=O)c1ccccc1NC(Cc1ccc(OCCN(C)c2nc3ccccc3o2)cc1)C(=O)O (stereo not given)
EC50 [1]: 38 nM

Cc1cccc(C(=O)c2ccccc2NC(Cc2ccc(OCCN(C)c3nc4ccccc4o3)cc2)C(=O)O)c1 (stereo not given)
EC50 [1]: 16.6 nM
Ki [2]: 2.69 nM

Cc1oc(-c2ccccc2)nc1CCOc1ccc(CC(Nc2ccccc2C(=O)c2ccc(CO)cc2)C(=O)O)cc1 (stereo not given)
solubility [5]: 75 µg/mL (≈ 130 µM)
solubility [6]: 22 µg/mL (≈ 38.2 µM)
EC50 [1]: 17.4 nM
Ki [2]: 4.17 nM

CN(CCOc1ccc(CC(Nc2ccccc2C(=O)C2CCCCCC2)C(=O)O)cc1)c1nc2ccccc2o1 (stereo not given)
EC50 [1]: 7.76 nM
Ki [2]: 39.8 nM

Cc1oc(-c2ccccc2)nc1CCOc1ccc(CC(Nc2ccccc2C(=O)N(C)C)C(=O)O)cc1 (stereo not given)
EC50 [1]: 562 nM
Ki [2]: 251 nM

CN(CCOc1ccc(C[C@@H](Nc2ccccc2C(=O)C2CCCCC2)C(=O)O)cc1)c1nc2ccccc2o1
EC50 [1]: > 10000 nM
Ki [2]: 1550 nM

Cc1oc(-c2ccccc2)nc1CCOc1ccc(CC(Nc2ccccc2C(=O)OC(C)C)C(=O)O)cc1 (stereo not given)
EC50 [1]: 0.575 nM
Ki [2]: 0.977 nM

CN(CCOc1ccc(CC(Nc2ccccc2C(=O)c2cccs2)C(=O)O)cc1)c1nc2ccccc2o1 (stereo not given)
EC50 [1]: 45.7 nM
Ki [2]: 2.75 nM

CN(CCOc1ccc(CC(Nc2ccccc2C(=O)c2ccccc2C(F)(F)F)C(=O)O)cc1)c1nc2ccccc2o1 (stereo not given)
EC50 [1]: 39.8 nM
Ki [2]: 2.69 nM
